Assay results taken from ChEMBL document CHEMBL1138840, “Discovery of positive allosteric modulators for the metabotropic glutamate receptor subtype 5 from a series of N-(1,3-diphenyl-1H- pyrazol-5-yl)benzamides that potentiate receptor function in vivo” (J Med Chem, 2004).
Values belong to the molecule of their own block, whether it stands above or below them.

How the values were obtained:
[1] = molecular target: T1, Metabotropic glutamate receptor 5 (Homo sapiens, UniProt P41594); test: Fold potentiation in CHO cells overexpressing human metabotropic glutamate receptor 5; type: functional, cell-based
Summary of the method: (§1)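 FLIPR calcium assay in CHO cells transfected with human or rat mGluR5. Compound added with a low glutamate concentration (300 nM), measuring increase in response; compound alone (up to 100 µM) checked for agonist activity.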
Target sequence in this assay (P41594 21-1212 limits assumed): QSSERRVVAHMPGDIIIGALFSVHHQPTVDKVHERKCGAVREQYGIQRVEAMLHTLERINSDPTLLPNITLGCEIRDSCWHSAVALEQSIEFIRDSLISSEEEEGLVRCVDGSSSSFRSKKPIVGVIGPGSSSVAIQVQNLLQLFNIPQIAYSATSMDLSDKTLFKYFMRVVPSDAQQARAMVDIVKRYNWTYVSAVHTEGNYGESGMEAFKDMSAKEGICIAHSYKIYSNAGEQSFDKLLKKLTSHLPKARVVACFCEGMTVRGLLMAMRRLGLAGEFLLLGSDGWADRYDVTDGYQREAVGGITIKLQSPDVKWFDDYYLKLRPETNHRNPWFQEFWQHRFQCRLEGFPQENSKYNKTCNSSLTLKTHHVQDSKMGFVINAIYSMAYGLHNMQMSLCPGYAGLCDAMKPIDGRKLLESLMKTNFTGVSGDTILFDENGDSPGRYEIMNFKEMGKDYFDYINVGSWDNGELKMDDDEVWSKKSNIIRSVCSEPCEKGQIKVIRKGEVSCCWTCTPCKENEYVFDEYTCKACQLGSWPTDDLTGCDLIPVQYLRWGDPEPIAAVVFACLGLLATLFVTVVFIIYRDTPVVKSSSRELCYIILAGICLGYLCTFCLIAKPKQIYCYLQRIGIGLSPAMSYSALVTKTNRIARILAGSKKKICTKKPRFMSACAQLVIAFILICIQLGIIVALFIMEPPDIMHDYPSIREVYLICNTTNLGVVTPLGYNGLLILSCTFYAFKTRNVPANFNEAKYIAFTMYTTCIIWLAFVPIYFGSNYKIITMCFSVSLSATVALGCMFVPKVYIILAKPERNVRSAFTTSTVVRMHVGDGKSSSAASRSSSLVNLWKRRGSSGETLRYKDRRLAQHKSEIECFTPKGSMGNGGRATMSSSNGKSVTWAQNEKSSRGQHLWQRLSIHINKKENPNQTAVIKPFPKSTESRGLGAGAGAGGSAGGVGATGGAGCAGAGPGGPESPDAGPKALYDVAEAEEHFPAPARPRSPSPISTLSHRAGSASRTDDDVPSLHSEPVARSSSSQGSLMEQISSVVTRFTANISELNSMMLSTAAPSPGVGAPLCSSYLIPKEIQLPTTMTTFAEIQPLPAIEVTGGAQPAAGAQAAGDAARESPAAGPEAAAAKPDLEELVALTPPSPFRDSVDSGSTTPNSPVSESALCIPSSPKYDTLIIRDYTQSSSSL

[2] = molecular target: T1, Metabotropic glutamate receptor 5; test: Effective concentration against metabotropic glutamate receptor 5 of human transfected into CHO cells; type: cell-based; summary of the method: as §1
Target sequence in this assay (P41594 whole entry): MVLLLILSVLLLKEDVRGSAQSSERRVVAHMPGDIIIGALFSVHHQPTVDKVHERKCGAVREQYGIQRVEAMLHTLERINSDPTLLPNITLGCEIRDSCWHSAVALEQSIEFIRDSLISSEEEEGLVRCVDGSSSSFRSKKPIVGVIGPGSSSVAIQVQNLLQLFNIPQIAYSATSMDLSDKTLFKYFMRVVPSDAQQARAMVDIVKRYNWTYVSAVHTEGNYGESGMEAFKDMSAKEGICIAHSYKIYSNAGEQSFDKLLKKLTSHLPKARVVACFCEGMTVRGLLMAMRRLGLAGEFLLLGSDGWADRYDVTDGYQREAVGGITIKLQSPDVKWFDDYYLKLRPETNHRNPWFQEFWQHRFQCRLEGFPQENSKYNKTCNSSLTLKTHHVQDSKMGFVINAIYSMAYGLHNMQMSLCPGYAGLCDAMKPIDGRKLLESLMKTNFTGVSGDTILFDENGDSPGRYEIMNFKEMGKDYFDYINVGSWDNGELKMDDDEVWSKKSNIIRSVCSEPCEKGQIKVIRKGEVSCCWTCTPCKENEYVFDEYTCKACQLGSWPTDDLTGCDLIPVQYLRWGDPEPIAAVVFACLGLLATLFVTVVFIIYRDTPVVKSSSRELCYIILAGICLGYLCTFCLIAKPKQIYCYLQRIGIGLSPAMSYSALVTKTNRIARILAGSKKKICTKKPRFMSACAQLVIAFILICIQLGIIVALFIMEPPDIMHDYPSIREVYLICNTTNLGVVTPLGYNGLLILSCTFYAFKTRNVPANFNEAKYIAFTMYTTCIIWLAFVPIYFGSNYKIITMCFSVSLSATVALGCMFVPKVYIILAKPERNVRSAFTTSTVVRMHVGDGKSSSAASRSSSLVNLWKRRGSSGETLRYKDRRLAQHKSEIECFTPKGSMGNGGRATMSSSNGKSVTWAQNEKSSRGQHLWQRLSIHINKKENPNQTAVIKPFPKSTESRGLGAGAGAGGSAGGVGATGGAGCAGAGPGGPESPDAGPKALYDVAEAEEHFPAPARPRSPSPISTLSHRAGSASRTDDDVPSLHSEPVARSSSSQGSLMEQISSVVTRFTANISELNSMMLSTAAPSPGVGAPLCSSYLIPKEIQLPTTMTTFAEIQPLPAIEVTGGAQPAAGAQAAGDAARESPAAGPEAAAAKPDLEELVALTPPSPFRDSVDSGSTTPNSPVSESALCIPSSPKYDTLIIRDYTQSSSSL

[3] = molecular target: Metabotropic glutamate receptor 5 (Rattus norvegicus) (UniProt P31424); test: Fold potentiation towards rat metabotropic glutamate receptor 5; type: functional; summary of the method: as §1
[4] = molecular target: Metabotropic glutamate receptor 5 (Rattus norvegicus, UniProt P31424); test: Effective concentration against metabotropic glutamate receptor 5 of rat; summary of the method: as §1
Chain of Metabotropic glutamate receptor 5 (Rattus norvegicus, UniProt P31424) (P31424 whole entry): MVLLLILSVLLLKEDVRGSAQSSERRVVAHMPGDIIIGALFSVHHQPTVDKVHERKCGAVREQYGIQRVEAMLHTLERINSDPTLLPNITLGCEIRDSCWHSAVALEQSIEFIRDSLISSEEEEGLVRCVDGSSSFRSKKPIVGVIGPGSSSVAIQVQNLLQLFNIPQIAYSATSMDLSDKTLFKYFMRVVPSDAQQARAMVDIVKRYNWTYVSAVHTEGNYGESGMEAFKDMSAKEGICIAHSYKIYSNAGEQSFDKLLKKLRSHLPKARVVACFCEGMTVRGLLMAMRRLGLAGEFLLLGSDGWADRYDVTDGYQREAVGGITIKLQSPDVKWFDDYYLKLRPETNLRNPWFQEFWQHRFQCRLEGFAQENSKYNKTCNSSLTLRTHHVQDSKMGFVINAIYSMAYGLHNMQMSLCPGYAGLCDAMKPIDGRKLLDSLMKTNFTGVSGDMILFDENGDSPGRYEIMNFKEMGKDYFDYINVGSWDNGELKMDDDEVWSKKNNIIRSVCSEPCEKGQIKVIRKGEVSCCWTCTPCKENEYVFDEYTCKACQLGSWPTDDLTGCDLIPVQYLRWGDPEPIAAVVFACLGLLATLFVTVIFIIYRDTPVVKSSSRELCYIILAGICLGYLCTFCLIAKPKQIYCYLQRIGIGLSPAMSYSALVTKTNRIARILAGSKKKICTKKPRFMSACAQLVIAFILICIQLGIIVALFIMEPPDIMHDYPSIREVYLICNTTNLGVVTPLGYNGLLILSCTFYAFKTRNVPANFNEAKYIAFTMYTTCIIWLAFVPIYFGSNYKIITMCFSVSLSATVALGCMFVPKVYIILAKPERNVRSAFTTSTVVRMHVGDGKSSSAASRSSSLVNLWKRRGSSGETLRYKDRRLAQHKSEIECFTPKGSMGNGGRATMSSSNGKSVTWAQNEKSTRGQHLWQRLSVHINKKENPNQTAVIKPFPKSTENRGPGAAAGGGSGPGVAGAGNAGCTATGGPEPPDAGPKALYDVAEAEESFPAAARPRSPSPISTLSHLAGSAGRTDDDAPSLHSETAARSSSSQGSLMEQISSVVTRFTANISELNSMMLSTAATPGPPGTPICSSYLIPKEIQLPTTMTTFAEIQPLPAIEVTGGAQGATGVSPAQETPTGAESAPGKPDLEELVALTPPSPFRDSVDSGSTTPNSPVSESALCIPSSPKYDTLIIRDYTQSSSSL

Chain of Metabotropic glutamate receptor 5 (Rattus norvegicus) (P31424 21-1203 limits assumed): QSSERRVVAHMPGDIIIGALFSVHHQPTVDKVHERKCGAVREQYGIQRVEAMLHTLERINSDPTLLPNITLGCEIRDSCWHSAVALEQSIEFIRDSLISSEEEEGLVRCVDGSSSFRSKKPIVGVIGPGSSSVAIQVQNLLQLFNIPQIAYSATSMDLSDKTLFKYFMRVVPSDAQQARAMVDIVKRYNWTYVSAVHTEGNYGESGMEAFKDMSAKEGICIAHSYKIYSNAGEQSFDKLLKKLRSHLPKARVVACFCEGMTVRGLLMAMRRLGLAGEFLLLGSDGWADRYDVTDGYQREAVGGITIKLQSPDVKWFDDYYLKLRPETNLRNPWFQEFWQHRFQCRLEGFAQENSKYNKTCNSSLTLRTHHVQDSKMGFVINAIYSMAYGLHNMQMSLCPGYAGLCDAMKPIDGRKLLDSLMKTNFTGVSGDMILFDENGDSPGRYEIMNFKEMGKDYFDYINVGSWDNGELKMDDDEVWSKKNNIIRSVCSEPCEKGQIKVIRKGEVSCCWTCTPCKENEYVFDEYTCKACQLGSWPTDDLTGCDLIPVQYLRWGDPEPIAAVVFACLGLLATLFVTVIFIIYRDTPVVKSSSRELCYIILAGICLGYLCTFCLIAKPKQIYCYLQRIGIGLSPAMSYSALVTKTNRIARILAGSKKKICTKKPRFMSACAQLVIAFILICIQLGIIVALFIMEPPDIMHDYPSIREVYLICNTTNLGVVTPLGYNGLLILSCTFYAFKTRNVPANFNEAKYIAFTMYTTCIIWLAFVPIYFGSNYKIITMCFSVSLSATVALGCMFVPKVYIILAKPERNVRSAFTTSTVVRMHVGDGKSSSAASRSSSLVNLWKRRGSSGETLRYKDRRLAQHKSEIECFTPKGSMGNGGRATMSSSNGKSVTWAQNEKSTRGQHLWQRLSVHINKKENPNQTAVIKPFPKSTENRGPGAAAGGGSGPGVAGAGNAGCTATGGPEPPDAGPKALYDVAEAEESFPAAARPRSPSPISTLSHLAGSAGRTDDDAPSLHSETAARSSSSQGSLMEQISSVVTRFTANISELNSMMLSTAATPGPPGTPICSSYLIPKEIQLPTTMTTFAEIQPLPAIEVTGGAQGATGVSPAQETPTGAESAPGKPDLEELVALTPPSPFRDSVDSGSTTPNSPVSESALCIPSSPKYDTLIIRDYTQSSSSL

SMILES: O=C(Nc1cc(-c2ccccc2)nn1-c1ccccc1)c1ccccc1Cl
- Potentiation [1]: 3.7
- EC50 [2]: 2500 nM

SMILES: O=C(Nc1cc(-c2ccccc2)nn1-c1ccccc1)c1ccccc1F
- Potentiation [1]: 6.4
- EC50 [2]: 75 nM
- Potentiation [3]: 6.3
- EC50 [4]: 100 nM

SMILES: O=C(Nc1cc(-c2ccccc2)nn1-c1ccccc1)c1ccccn1
- Potentiation [1]: 3.6
- EC50 [2]: 290 nM
- Potentiation [3]: 8
- EC50 [4]: 585 nM

SMILES: O=C(Nc1cc(-c2ccccc2)nn1-c1ccccc1)c1ccccc1
- Potentiation [1]: 5
- EC50 [2]: 40 nM
- Potentiation [3]: 5
- EC50 [4]: 300 nM

SMILES: Fc1cccc(/C=N/N=C/c2cccc(F)c2)c1
- Potentiation [1]: 3
- EC50 [2]: 2.36 nM

SMILES: O=C(Nc1cc(-c2ccccc2)nn1-c1ccccc1)c1ccc(Cl)cc1
- Potentiation [1]: 5
- EC50 [2]: 20 nM
- Potentiation [3]: 4.9
- EC50 [4]: 100 nM

SMILES: O=C(Nc1ccc(Cl)cc1CN1C(=O)c2ccccc2C1=O)c1ccccc1O
- Potentiation [1]: 7

SMILES: O=C(Nc1cc(-c2ccccc2)nn1-c1ccccc1)c1ccc(F)c(F)c1
- Potentiation [1]: 2.6
- EC50 [2]: 10 nM
- Potentiation [3]: 6.4
- EC50 [4]: 20 nM

SMILES: O=C(Nc1cc(-c2ccccc2)nn1-c1ccccc1)c1cccs1
- Potentiation [1]: 2.9
- EC50 [2]: 200 nM
- Potentiation [3]: 5.3
- EC50 [4]: 400 nM

SMILES: O=C(Nc1cc(-c2ccccc2)nn1-c1ccccc1)c1cccc(Cl)c1
- Potentiation [1]: 5.4
- EC50 [2]: 40 nM
- Potentiation [3]: 3.3
- EC50 [4]: 200 nM

Second part, the molecule after the results:

- Potentiation [1]: 2.5
- EC50 [2]: 1800 nM
- Potentiation [3]: 3.7
- EC50 [4]: 2900 nM
SMILES: O=C(Nc1cc(-c2ccccc2)nn1-c1ccccc1)c1ccsc1

- Potentiation [1]: 2.6
- EC50 [2]: 20 nM
- Potentiation [3]: 7.7
- EC50 [4]: 65 nM
SMILES: O=C(Nc1cc(-c2ccccc2)nn1-c1ccccc1)c1cccc(F)c1

- Potentiation [1]: 9
- EC50 [2]: 90 nM
- Potentiation [3]: 9.4
- EC50 [4]: 100 nM
SMILES: Cc1cccc(C(=O)Nc2cc(-c3ccccc3)nn2-c2ccccc2)c1

- Potentiation [1]: 2.9
- EC50 [2]: 30 nM
- Potentiation [3]: 8
- EC50 [4]: 50 nM
SMILES: O=C(Nc1cc(-c2ccccc2)nn1-c1ccccc1)c1ccc(F)cc1

- Potentiation [1]: 7
- EC50 [2]: 245 nM
SMILES: O=C(Nc1ccc(Cl)cc1CN1C(=O)c2ccccc2C1=O)c1ccccn1

- Potentiation [1]: 6
- EC50 [2]: 740 nM
SMILES: O=C(Nc1ccc(Br)cc1CN1C(=O)c2ccccc2C1=O)c1ccccn1

- Potentiation [1]: 4.3
- EC50 [2]: 200 nM
- Potentiation [3]: 4.8
- EC50 [4]: 400 nM
SMILES: O=C(Nc1cc(-c2ccccc2)nn1-c1ccccc1)c1cnccn1

- Potentiation [1]: 0.9
- EC50 [2]: > 10000 nM
- Potentiation [3]: 0.9
- EC50 [4]: > 10000 nM
SMILES: O=C(Nc1cc(-c2ccccc2)nn1-c1ccccc1)c1ccccc1O

- Potentiation [1]: 4
- Potentiation [3]: 4.3
SMILES: N#Cc1cccc(C(=O)Nc2cc(-c3ccccc3)nn2-c2ccccc2)c1

- Potentiation [1]: 9
- EC50 [2]: 30 nM
- Potentiation [3]: 10.9
- EC50 [4]: 40 nM
SMILES: Cc1ccc(C(=O)Nc2cc(-c3ccccc3)nn2-c2ccccc2)cc1

- Potentiation [1]: 5.2
- EC50 [2]: 19 nM
- Potentiation [3]: 6.8
- EC50 [4]: 20 nM
SMILES: O=C(Nc1cc(-c2ccccc2)nn1-c1ccccc1)c1ccc(C(F)(F)F)cc1

- Potentiation [1]: 0.9
- EC50 [2]: > 10000 nM
SMILES: Cc1ccccc1C(=O)Nc1cc(-c2ccccc2)nn1-c1ccccc1
